# Published values gathered from unrelated publications.
# Protocols differ between the studies behind these lines. pIC50: −log10 of the molar value.
Structure (SMILES),target or system,test,test system,conditions,quantity,result
C=CC1(C)CC(OC(=O)CSCCCCCN(C)C)C2(C)C(C)CCC3(CCC(=O)C32)C(C)C1O (stereo not drawn),K562,cell growth or viability,,,pIC50,5.01
COc1ccc2c(=O)n(C)c(-c3ccccc3)nc2c1,,,"male Sprague-Dawley rat, lung","oral, 30 mg/kg, 2 h",concentration,2.13 ng/mL
CCOC(=O)[C@@]12C[C@@H]1[C@@H](n1ccc3c(NC)nc(C#Cc4ccc(Cl)s4)nc31)[C@H](O)[C@@H]2O,,,"male Sprague-Dawley rat, plasma","oral, 1 mg/kg, 15 min",concentration,5.75 ng/mL
Cc1noc(C)c1Cn1cc(N2C(=O)CN(Cc3cccc(O)c3)C2=O)cn1,,,"male Sprague-Dawley rat, plasma","oral, 100 mg/kg, 1 h",concentration,30.5 ng/mL
C[C@@H]1Cn2ncc(-c3ccc(C(=O)N4CCCc5ccccc54)cc3)c2CN1C(=O)[C@H](C)c1ccccc1,"Broad substrate specificity ATP-binding cassette transporter ABCG2 (ABCG2, Homo sapiens, UniProt Q9UNQ0)",,"dog, MDCK-MDR1",,Papp B→A,13.4 ×10⁻⁶ cm/s
COC(=O)/C(C#N)=C1\Nc2ccccc2O1,K562,cell growth or viability,,,pIC50,4.68
CCc1cc(-c2noc(-c3cc(OC)nc(C4CCCC4)c3)n2)cc(C)c1OC[C@@H](O)CO,,,"Wistar rat, plasma","oral, 0.3 mg/kg, 3 h, single dose",concentration,16.7 ng/mL
COc1ccc2c(c1)CCc1c(C(=O)NCCc3nc4cc(C)ccc4[nH]3)n[nH]c1-2,K562,cell growth or viability,,,pIC50,> 5.88
COc1cccc(-c2n[nH]c(SCc3ccccn3)n2)c1OC,,,"female Sprague-Dawley rat, plasma","intravenous, 1 mg/kg, 10 min, single dose",concentration,2680 ng/mL
